The first assay concerns Mus musculus. Kind of assay: Compound is tested against sarcoma 180 ascites (S180a) in female CFW mice, and evaluated for the best percent of increase in life span at optimal dose of 320 mg/kg. Also on record: dose 320 mg/kg. It counts as functional, organism-based. The gist of the method: (§1)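 Female CFW mice (18-25 g) were inoculated ip with 2×10^6 S180a cells on day 0. Single ip dose in 0.5 mL water on day 1, over 6 dose-doublings up to 320 mg/kg, 6 mice per dose. Controls got water; the cisplatin control got 8 mg/kg in 0.15 M NaCl. Run for twice control MST, with survivors counted dead then. %ILS, ≥50% = active.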
As usually defined, the ILS is how much longer treated animals lived than controls. High values mean much gain in survival, low ones little gain in survival. cis[Pt(NH3)2(N3-cytidinepyridine)Cl]NO3 showed an ILS of 30%.

The next assay concerns Mus musculus. The assay can be described thus: Compound is tested against sarcoma 180 ascites (S180a) in female CFW mice, and evaluated for the best percent of increase in life span at optimal dose of 40 mg/kg. The class given is functional, organism-based. Also on record: dose 40 mg/kg. In a few lines: as §1
Consider cis[Pt(NH3)2(N1-4-methylpyridine)Cl]Cl, for which the ILS stood at 83%. As for cis[Pt(NH3)2(N1-pyridine)Cl]Cl, the ILS turned out to be 103%.

Consider cis[Pt(NH3)2(N3-1-methylcytosine)Cl]NO3, for which the ILS came out at 73%. On the same count and under the same terms, the result for cis[Pt(NH3)2(N1-4-chloropyridine)Cl]Cl reads 77%.

Another assay has as its system Mus musculus. Kind of assay: Compound is tested against sarcoma 180 ascites (S180a) in female CFW mice, and evaluated for the best percent of increase in life span at optimal dose of 8 mg/kg. The class given is functional, organism-based. Set-up: dose 8 mg/kg. In a few lines: as §1
The substance CISPLATIN had an ILS of 81%.

The next assay concerns Mus musculus. Kind of assay: Compound is tested against sarcoma 180 ascites (S180a) in female CFW mice, and evaluated for the best percent of increase in life span at optimal dose of 160 mg/kg. It counts as functional, organism-based. Also on record: dose 160 mg/kg. The gist of the method:
as §1
“cis[Pt(NH3)2(N3-1-beta-D-arabinofuranosylcytocin)Cl]NO3.H2O”: the ILS was 51%. On the same count and under the same terms, the result for “cis[Pt(NH3)2(N1-6-methyl-hydroxypyridine)Cl]Cl” reads 93%; that for cis[Pt(NH3)2(N3-5-methylcytosine)Cl]NO3, 84%.

As to cis[Pt(NH3)2(N7-guanosine)Cl]NO3, the ILS stood at 79%. Still for that read-out and setting: the result for “cis[Pt(NH3)2(N1-hydroxypyridine)Cl]Cl H2O” reads 97%.

In another assay the test system is Mus musculus. The assay can be described thus: Compound is tested against sarcoma 180 ascites (S180a) in female CFW mice, and evaluated for the best percent of increase in life span at optimal dose of 80 mg/kg. The class given is functional, organism-based. Set-up: dose 80 mg/kg. In a few lines:
as §1
The substance cis[Pt(NH3)2(N1-cytisine)Cl]Cl yielded an ILS of 92%. The substance cis[Pt(NH3)2(N1-pyridine)Cl]Cl showed an ILS of 26%. The same measure, in the same setting: the figure for “cis[Pt(NH3)2(N1-methyl isonicotinate)Cl]Cl” is 31%; for cis[Pt(NH3)2(N3-2,deoxycytidine)Cl]Cl it is 85%. Still for that read-out and setting: the figure for [Pt(NH3)2(N1-pyridine)Cl]Cl is 17%; for cis[Pt(NH3)2(N1-4-bromopyridine)Cl]Cl it is 102%; for “cis[Pt(NH3)2(N1-6-methoxy-3-hydroxy-hydroxypyridine)Cl]Cl H2O” it is 93%.

Take “cis[Pt(NH3)2(N7-2,deoxyguanosine)Cl]NO3; H2O”: the ILS was 88%. With cis[Pt(NH3)2(N1-3-hydroxypyridine)Cl]Cl, the ILS came to 69%.

Values taken from ChEMBL document CHEMBL1124674, “Chemical and biological properties of a new series of cis-diammineplatinum(II) antitumor agents containing three nitrogen donors: cis-[Pt(NH3)2(N-donor)Cl]+” (J Med Chem, 1989).
